≈ marks a conversion by molar mass, not a printed value. Calls of active or inactive are those of the source. No cut-off for these calls is given here.
Columns and labels:
Cytochrome P450 1A2 = Cytochrome P450 1A2 (Homo sapiens, UniProt P05177); assay: Inhibition of CYP1A2; format: ADME
Outline: (§1)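 Enzyme assays per CYP isoform (1A2, 2C8, 2D6, 3A4), with turnover of an appropriate fluorescent substrate as read-out; IC₅₀ reported.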

[1] = target: Peroxisome proliferator-activated receptor delta (Mus musculus, UniProt P35396); assay: Agonist activity at mouse PPAR delta
[2] = Aqueous solubility at pH 6.8; format: physicochemical
[3] = Cmax in mouse at 10 mg/kg, po; format: ADME, organism-based; set-up: dose 10 mg/kg, route oral; settings: in vivo
Outline: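 Mice dosed orally in 0.5% methylcellulose vehicle; plasma Cmax reported.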

[4] = target: T1, Peroxisome proliferator-activated receptor delta (Homo sapiens, UniProt Q03181); assay: Agonist activity at human PPAR delta expressed in CV1 cells by GAL4 transactivation assay
T1 sequence (Q03181 whole entry): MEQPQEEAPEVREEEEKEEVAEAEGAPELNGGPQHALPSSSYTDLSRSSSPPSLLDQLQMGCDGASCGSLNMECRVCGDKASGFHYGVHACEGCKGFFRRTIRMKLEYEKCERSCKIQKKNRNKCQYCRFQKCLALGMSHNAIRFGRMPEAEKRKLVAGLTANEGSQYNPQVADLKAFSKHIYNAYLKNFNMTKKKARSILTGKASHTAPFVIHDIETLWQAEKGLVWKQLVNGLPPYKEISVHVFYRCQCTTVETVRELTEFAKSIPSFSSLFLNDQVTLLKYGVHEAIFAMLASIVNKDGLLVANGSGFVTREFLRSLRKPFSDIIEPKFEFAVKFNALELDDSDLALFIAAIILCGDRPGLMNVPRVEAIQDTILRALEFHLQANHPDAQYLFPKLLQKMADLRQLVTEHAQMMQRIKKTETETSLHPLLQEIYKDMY

Cytochrome P450 2C8 = Cytochrome P450 2C8 (Homo sapiens, UniProt P10632); assay: Inhibition of CYP2C8; format: ADME; outline: as §1
Cytochrome P450 2C9 = Cytochrome P450 2C9 (Homo sapiens, UniProt P11712); assay: Inhibition of CYP2C9; format: ADME
Cytochrome P450 2D6 = Cytochrome P450 2D6 (Homo sapiens, UniProt P10635); assay: Inhibition of CYP2D6; format: ADME; outline: as §1
Cytochrome P450 3A4 = Cytochrome P450 3A4 (Homo sapiens, UniProt P08684); assay: Inhibition of CYP3A4; format: ADME; outline: as §1
Androgen receptor = Androgen receptor (Homo sapiens, UniProt P10275); assay: Displacement of [3H]dihydrotestosterone from human recombinant androgen receptor expressed in SF9 baculovirus cells
Estrogen receptor = Estrogen receptor (Mus musculus, UniProt O08537+P19785); assay: Displacement of [3H]O-estradiol from ER in Swiss mouse uteri; format: protein assay
Glucocorticoid receptor = Glucocorticoid receptor (Homo sapiens, UniProt P04150); assay: Displacement of [H]dexamethaxone from glucocorticoid receptor in HUH cells; format: cell-based
Progesterone receptor = Progesterone receptor (Homo sapiens, UniProt P06401); assay: Displacement of [3H]progesterone from progesterone receptor in T47D cells; format: cell-based
Outline: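 Cytosol from T47D cells incubated overnight at 4 °C with ³H-progesterone at 10 nM final, with or without compound. DMSO defined total binding and 1 µM unlabelled progesterone defined nonspecific binding. Bound and free ligand were separated on a spin plate, and the flow-through was counted by scintillation.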

[5] = target: T2, Peroxisome proliferator-activated receptor alpha (Homo sapiens) (UniProt Q07869); assay: (§2) Agonist activity at human PPAR alpha expressed in CV1 cells by GAL4 transactivation assay; format: functional, cell-based; settings: CV-1
T2 sequence (whole entry): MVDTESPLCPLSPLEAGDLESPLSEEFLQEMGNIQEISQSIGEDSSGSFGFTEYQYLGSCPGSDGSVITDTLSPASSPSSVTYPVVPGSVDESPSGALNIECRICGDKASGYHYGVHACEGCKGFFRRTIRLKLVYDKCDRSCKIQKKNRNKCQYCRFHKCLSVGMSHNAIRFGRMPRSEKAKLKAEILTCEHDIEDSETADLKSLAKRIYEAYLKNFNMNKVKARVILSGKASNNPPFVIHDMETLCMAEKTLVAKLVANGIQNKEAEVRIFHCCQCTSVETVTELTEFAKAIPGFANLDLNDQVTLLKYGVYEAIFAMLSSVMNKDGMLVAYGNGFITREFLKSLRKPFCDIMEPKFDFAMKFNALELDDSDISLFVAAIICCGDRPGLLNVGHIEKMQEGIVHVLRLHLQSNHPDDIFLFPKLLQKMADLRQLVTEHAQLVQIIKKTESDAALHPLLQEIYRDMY
Outline: (§3)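 CV-1 cells plated, grown overnight at 37 °C in 5% CO₂, then transfected with GAL4-fused human PPARα ligand binding domain, pFR-LUC and pRL-SV40 reporter DNAs by lipofection. After a further overnight incubation, cells were exposed to compound or vehicle overnight. Activity was read as dual-luciferase reporter signal.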

[6] = target: T3, Peroxisome proliferator-activated receptor alpha (Homo sapiens, UniProt Q07869); assay: as §2; format: functional, cell-based, CV-1; outline: as §3
T3 sequence (Q07869 whole entry): T2 sequence (whole entry)

[7] = target: T3, Peroxisome proliferator-activated receptor alpha; assay: Agonist activity at human PPAR alpha by FRET assay; format: functional
Outline: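 Human PPARα ligand binding domain (GST-tagged) association with biotin-labeled co-activator CBP; Eu-labeled anti-GST antibody and streptavidin-APC; incubated 2 h at rt in buffer with or without compound; fluorescence read at 615 or 655 nm emission, 340 nm excitation.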

[8] = target: T1, Peroxisome proliferator-activated receptor delta; assay: Agonist activity at human PPAR delta by FRET assay; format: functional
[9] = target: T4, Peroxisome proliferator-activated receptor gamma (Mus musculus, UniProt P37238); assay: Agonist activity at PPAR gamma in mouse 3T3L1 cells assessed as increase in insulin receptor by IRBA; format: functional, cell-based, 3T3-L1
T4 sequence (P37238 whole entry): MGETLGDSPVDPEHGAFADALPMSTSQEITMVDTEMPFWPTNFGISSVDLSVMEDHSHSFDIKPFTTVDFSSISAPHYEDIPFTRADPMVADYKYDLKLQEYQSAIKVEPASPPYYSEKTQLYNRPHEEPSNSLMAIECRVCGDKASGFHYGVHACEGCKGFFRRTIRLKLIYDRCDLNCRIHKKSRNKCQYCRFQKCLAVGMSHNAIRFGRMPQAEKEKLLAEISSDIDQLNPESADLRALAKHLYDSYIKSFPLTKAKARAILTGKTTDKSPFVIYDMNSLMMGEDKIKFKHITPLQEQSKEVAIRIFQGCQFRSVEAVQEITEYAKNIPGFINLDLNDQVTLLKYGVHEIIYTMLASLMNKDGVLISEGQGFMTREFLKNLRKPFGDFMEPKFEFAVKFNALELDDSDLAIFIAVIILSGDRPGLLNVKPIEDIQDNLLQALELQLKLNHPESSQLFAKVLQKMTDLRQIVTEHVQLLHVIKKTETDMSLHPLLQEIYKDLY

[10] = target: T5, Peroxisome proliferator-activated receptor alpha (Mus musculus) (UniProt P23204); assay: (§4) Agonist activity at mouse PPAR alpha; format: functional
T5 sequence (whole entry): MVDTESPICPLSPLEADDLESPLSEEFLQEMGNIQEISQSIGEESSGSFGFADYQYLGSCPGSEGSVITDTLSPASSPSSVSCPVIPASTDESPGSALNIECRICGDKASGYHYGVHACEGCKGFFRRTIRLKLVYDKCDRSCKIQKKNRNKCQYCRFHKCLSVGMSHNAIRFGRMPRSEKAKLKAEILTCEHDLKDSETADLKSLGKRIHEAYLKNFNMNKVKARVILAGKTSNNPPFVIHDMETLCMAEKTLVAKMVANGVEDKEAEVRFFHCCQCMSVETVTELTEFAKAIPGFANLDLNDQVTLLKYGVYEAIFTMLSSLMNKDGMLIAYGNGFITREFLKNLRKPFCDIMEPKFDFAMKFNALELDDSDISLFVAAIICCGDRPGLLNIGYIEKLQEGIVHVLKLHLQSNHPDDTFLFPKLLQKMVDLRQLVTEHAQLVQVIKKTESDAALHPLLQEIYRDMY

[11] = target: Peroxisome proliferator-activated receptor alpha (Mus musculus, UniProt P23204); assay: as §4; format: functional
[12] = target: PPAR gamma (Homo sapiens); assay: Agonist activity at human PPAR gamma expressed in human preadipocytes assessed as increase in insulin receptor by IRBA
Rattus norvegicus = assay: Reduction of FFA level in ZDF rat at 10 mg/kg, po after 21 days; format: functional, organism-based; set-up: dose 10 mg/kg
Outline: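 Male ZDF rats, on chow 4-8 weeks to confirm hyperglycemia, grouped by equal baseline blood glucose; oral dosing once daily for 21 days in 0.5% methylcellulose in water; bled ~24 h after last dose; plasma FFA measured.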

Mus musculus [13] = assay: Reduction of blood glucose level in orally dosed db/db mouse at 1 mg/kg after 8 days; format: functional, organism-based; set-up: dose 1 mg/kg
Outline: (§5)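 Female db/db mice, on chow 3-4 weeks to confirm hyperglycemia, grouped by equal baseline blood glucose; oral dosing once daily in 0.5% methylcellulose in water; blood glucose by analyzer ~24 h after last dose; percent change vs vehicle = ((Tf/Ti)/(Vf/Vi) − 1) × 100.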

Mus musculus [14] = assay: Reduction of blood glucose level in orally dosed db/db mouse at 3 mg/kg after 8 days; format: functional, organism-based; set-up: dose 3 mg/kg; outline: as §5
Mus musculus [15] = assay: Reduction of blood glucose level in orally dosed db/db mouse at 10 mg/kg after 8 days; format: functional, organism-based; set-up: dose 10 mg/kg; outline: as §5

Chain of Cytochrome P450 2D6 (P10635 whole entry): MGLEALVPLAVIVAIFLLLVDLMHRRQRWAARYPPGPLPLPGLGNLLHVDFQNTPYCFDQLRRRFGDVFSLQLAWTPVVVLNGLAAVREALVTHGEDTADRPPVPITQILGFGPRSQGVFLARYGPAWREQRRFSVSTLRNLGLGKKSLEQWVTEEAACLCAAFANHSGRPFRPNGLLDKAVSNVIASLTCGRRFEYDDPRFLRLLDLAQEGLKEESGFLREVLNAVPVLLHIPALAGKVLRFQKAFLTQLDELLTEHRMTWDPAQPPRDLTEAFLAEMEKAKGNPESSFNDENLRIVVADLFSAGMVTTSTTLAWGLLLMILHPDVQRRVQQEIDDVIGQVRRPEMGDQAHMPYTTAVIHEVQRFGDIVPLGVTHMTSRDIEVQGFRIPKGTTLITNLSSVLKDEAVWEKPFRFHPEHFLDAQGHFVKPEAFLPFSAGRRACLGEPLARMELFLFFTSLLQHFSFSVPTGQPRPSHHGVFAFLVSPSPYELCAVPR
Chain of Cytochrome P450 1A2 (P05177 whole entry, canonical isoform): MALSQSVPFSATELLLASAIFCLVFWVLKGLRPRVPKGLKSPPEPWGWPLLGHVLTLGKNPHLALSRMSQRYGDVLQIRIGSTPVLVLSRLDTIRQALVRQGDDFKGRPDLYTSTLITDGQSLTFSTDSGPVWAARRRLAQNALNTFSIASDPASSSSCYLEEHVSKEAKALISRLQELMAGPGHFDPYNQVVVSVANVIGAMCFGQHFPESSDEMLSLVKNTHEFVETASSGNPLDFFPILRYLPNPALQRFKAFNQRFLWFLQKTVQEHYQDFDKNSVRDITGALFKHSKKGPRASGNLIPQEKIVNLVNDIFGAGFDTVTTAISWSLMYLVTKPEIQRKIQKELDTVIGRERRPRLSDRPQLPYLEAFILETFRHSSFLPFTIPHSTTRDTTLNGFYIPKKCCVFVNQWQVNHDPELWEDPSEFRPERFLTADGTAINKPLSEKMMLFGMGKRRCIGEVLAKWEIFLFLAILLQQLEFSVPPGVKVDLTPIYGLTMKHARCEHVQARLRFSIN
Chain of Cytochrome P450 3A4 (P08684 whole entry): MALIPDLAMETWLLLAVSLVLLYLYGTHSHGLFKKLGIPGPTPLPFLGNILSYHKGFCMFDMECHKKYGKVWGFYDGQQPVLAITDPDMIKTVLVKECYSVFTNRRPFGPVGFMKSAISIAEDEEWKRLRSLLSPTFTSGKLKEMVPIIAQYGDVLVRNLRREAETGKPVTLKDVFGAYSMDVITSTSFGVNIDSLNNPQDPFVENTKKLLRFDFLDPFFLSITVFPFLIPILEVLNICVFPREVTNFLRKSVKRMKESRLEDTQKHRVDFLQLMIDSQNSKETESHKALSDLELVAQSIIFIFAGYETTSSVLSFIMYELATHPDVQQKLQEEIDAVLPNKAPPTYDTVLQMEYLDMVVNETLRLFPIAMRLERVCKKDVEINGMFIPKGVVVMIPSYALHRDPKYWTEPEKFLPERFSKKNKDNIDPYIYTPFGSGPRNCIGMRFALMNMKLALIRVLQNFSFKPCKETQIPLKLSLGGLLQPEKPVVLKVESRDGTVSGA
Chain of Cytochrome P450 2C9 (P11712 whole entry): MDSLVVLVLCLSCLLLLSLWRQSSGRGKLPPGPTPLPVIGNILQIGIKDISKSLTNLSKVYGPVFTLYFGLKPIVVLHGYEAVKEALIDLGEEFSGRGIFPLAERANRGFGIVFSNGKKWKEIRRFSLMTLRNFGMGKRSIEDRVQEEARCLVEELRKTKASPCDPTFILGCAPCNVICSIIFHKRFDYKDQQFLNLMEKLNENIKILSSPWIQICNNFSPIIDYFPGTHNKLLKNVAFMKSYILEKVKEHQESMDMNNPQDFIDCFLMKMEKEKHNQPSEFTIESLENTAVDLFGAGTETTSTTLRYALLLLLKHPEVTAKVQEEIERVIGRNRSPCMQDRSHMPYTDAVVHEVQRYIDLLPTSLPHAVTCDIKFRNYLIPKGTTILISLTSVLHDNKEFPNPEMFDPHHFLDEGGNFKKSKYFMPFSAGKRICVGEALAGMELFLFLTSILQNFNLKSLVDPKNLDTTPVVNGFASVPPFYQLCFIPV
Chain of Glucocorticoid receptor (P04150 whole entry): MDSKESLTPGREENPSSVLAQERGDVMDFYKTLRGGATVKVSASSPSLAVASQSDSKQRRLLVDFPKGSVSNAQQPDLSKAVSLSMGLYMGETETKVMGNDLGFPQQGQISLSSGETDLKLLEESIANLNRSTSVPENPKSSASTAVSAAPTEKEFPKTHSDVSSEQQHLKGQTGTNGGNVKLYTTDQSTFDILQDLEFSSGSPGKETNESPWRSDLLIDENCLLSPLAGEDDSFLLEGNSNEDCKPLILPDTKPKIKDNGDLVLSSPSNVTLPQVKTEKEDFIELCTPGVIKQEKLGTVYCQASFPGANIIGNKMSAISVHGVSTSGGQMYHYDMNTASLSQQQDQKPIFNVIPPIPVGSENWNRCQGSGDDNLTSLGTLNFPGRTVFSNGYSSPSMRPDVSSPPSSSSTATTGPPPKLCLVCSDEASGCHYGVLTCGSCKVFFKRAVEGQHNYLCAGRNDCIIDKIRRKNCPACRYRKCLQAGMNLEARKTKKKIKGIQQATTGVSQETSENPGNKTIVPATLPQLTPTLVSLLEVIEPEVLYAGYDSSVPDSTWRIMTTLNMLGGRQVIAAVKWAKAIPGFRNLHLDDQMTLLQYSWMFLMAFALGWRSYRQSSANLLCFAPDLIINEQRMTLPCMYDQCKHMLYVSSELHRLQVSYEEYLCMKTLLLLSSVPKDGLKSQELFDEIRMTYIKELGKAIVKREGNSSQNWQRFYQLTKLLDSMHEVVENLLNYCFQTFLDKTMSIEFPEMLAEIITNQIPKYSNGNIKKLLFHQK
Chain of Peroxisome proliferator-activated receptor delta (Mus musculus, UniProt P35396) (P35396 whole entry): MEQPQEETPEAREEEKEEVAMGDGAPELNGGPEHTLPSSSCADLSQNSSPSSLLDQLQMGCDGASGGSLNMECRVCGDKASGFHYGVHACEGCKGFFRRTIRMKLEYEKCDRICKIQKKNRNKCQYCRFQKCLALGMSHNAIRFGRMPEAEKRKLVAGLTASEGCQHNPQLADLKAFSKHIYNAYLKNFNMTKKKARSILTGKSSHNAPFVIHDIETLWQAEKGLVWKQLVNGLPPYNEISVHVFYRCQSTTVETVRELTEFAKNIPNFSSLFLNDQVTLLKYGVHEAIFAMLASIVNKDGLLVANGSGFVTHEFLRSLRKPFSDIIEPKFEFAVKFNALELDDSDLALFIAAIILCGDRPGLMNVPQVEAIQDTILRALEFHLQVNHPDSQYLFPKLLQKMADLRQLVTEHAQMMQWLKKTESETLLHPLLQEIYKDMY
Chain of Progesterone receptor (P06401 whole entry): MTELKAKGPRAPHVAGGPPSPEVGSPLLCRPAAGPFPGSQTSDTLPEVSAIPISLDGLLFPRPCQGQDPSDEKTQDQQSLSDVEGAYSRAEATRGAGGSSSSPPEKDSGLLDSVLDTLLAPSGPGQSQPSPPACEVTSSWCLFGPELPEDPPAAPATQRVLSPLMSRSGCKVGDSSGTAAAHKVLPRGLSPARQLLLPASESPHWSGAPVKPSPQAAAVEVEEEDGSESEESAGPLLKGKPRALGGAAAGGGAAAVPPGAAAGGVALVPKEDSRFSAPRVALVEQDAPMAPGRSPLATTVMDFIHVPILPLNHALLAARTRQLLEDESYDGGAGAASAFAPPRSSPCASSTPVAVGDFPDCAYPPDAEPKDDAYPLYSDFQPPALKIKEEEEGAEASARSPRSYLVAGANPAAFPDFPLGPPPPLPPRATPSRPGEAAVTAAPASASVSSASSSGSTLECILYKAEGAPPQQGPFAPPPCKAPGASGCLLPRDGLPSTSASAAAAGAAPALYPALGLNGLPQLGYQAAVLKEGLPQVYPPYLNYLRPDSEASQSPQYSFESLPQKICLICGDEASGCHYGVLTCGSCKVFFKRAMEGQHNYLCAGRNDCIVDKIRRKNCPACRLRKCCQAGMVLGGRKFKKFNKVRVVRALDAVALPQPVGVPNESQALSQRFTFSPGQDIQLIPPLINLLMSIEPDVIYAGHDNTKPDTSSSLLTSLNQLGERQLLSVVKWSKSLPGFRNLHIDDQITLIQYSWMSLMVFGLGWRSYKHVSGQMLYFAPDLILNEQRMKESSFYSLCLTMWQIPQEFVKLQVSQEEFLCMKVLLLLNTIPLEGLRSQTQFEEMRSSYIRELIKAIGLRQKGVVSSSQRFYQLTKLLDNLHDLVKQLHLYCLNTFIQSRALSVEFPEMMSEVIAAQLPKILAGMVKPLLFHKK
Chain of Cytochrome P450 2C8 (P10632 whole entry): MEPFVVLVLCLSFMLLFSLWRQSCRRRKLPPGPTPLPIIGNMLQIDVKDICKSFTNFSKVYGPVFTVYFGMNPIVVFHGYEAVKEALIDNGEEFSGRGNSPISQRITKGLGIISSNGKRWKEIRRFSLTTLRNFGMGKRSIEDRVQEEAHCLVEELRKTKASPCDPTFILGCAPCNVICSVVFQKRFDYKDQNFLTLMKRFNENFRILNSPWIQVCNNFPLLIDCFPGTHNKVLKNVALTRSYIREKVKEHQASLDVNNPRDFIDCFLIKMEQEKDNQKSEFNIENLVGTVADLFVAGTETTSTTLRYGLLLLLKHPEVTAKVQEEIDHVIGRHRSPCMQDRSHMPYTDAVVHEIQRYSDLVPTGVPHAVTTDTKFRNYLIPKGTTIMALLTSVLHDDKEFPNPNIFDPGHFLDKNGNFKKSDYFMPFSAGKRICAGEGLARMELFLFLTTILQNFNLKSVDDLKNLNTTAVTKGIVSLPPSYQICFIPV

SMILES | IC50 (Cytochrome P450 1A2) | EC50 [1] | solubility [2] | Cmax [3] | EC50 [4] | IC50 (Cytochrome P450 2C8) | IC50 (Cytochrome P450 2C9) | IC50 (Cytochrome P450 2D6) | IC50 (Cytochrome P450 3A4) | EC50 (Androgen receptor) | EC50 (Estrogen receptor) | EC50 (Glucocorticoid receptor) | EC50 (Progesterone receptor) | Activity [5] | EC50 [6] | EC50 [7] | EC50 [8] | Activity [10] | EC50 [11] | further results
CCCc1cc(-c2nc3c(s2)CCCC3)ccc1OCCCOc1ccc2c(c1)CC[C@H]2CC(=O)O | > 10000 nM | 8.6 nM | < 5 µM | 5.1 µM | 2.6 nM | > 10000 nM | > 10000 nM | > 10000 nM | > 10000 nM | > 10000 nM | > 10000 nM | > 10000 nM | > 10000 nM | 100% | 5 nM | 43 nM | 1.9 nM | 79% | 7700 nM | EC50 [9]: 12 nM; EC50 [12]: 81 nM
O=C(O)C[C@@H]1CCc2cc(OCCCOc3ccc(-c4nc5c(s4)CCCC5)cc3)ccc21 | > 10000 nM | 84 nM | 31 µM (≈ 14.4 µg/mL) | 20 µM | 40 nM | > 10000 nM | > 10000 nM | > 10000 nM | > 10000 nM | > 10000 nM | > 10000 nM | > 10000 nM | > 10000 nM | 100% | 152 nM | 391 nM | 2.2 nM | 28% | > 10000 nM | 
CN(CCOc1ccc(CC2SC(=O)NC2=O)cc1)c1ccccn1 (centres undefined) |  |  |  |  |  |  |  |  |  |  |  |  |  |  |  |  |  |  |  | Activity (Rattus norvegicus): Active; Activity (Mus musculus [13]): Dose-dependent effect; Activity (Mus musculus [14]): Dose-dependent effect; Activity (Mus musculus [15]): Dose-dependent effect
